Structures are written as SMILES. The source made the active and inactive calls. The rule behind the calls is not given here.

Data set [1] concerns the target T1, Protein deacetylase HDAC6 (Homo sapiens) (UniProt Q9UBN7).
T1 sequence (whole entry): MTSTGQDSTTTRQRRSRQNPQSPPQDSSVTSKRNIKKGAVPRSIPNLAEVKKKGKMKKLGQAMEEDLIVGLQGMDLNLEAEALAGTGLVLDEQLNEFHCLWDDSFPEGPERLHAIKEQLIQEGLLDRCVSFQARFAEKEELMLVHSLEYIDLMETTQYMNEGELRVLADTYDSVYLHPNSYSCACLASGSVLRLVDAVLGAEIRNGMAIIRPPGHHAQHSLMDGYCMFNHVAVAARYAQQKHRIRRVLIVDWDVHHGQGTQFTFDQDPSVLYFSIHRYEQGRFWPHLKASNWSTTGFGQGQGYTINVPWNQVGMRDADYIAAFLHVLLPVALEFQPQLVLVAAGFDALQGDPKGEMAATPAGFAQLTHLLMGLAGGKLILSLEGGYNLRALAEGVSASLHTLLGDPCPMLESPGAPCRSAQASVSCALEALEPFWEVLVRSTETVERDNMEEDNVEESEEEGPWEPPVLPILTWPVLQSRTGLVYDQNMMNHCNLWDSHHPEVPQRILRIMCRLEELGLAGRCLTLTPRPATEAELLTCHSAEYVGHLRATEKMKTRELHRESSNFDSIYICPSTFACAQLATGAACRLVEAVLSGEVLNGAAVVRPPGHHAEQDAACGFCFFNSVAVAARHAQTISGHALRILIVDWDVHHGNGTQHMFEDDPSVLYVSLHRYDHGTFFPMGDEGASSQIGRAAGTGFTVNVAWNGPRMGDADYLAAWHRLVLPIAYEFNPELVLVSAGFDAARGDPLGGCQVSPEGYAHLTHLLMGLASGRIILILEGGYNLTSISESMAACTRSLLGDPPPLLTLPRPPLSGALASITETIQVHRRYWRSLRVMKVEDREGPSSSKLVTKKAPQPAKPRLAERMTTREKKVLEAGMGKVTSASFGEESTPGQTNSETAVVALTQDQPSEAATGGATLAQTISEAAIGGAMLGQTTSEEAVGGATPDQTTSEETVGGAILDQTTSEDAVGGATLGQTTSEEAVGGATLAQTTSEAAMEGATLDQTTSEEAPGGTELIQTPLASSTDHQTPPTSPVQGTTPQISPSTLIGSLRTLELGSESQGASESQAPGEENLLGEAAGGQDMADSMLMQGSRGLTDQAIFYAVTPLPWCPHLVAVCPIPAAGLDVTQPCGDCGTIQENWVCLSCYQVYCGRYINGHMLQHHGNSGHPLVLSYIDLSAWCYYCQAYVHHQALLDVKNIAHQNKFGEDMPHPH
The experiment in a line: Inhibition of HDAC6 binding to HSP90 in human SH-SY5Y cells transfected with pCAX FLAG APP and pRK5-EGFP-Tau P301L plasmids at 1 uM after 24 hrs by coimmunoprecipitation analysis. It counts as cell-based. In outline: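 SH-SY5Y and Neuro-2a cells cotransfected 24 h with APP695/Tau P301L plasmids, treated 24 h at 1 µM (ACY-1215 reference). 30 µg lysate immunoprecipitated overnight at 4 °C with anti-HDAC6 or anti-acetyl-lysine antibodies plus protein A/G beads, run on 8% SDS-PAGE, probed for Hsp90; Hsp70 by immunoblot. Three independent experiments.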

The test system of a further data set is Mus musculus. The experiment in a line: In vivo inhibition of HDAC6 in 3xTg-AD transgenic mouse brain hippocampal CA1 region assessed as downregulation of Tau phosphorylation at Ser396 residue at 50 mg/kg, po administered daily for 3 months by Western blot analysis. (In general: A western blot detects proteins with antibodies after separation by electrophoresis.)

Data set [2] concerns the target T1, Protein deacetylase HDAC6 (Homo sapiens). Description: Inhibition of HDAC6 in human SH-SY5Y cells transfected with pCAX FLAG APP and pRK5-EGFP-Tau P301L plasmids assessed as increase in coimmunoprecipitation of ubiquitin with phosphorylated tau at Ser396 residue at 1 uM after 24 hrs. The data set is classed as cell-based. The procedure, abridged:
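In APP695/Tau P301L-cotransfected SH-SY5Y cells treated 24 h at 1 µM, lysates (30 µg) were immunoprecipitated with anti-ubiquitin antibody and protein A/G beads overnight at 4 °C, then immunoblotted for phospho-tau Ser396 after 8% SDS-PAGE.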

For data set [3] the target is unchanged. The experiment in a line: Inhibition of HDAC6 in human SH-SY5Y cells transfected with pCAX FLAG APP and pRK5-EGFP-Tau P301L plasmids assessed as reduction in formed Tau P301L mutant aggregates level at 1 uM after 24 hrs by Western blot analysis. The data set is classed as cell-based. The procedure, abridged: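 Cotransfected SH-SY5Y cells (1 × 10^7) treated 24 h at 1 µM, lysed in sucrose/HEPES pH 7.2 buffer; 190,000 g supernatant = cytosol. Pellet treated with 5 µM nocodazole, re-spun; residual pellet extracted with sodium carbonate pH 11.5 and washed in 1% SDS to give aggregate fraction. Equal protein by SDS-PAGE immunoblot.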

For data set [4] the target is unchanged. Description: Inhibition of HDAC6 in human SH-SY5Y cells transfected with pCAX FLAG APP and pRK5-EGFP-Tau P301L plasmids assessed as inhibition of Tau P301L mutant phosphorylation at Ser404 residue at 1 uM after 24 hrs by Western blot analysis. It counts as cell-based. In outline:
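SH-SY5Y or Neuro-2a cells cotransfected 24 h with pCAX APP695 and pRK5-EGFP-Tau P301L, then treated 24 h at 1 µM. 20 µg lysate protein immunoblotted for APP and phospho-tau Ser396/Ser404. Mean ± STD of three independent experiments; Student's t-test.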

Data set [5] concerns Rattus norvegicus. The experiment in a line: Reversal of scopolamine-induced spatial memory impairment in Wistar rat assessed as decrease in transfer latency time at 25 mg/kg, po administered once daily for 1 week followed by scopolamine challenge 90 mins prior to test by elevated plus maze test. It counts as functional, organism-based. In outline:
(§1)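 Male Wistar rats, 7 weeks old, dosed orally at 25 mg/kg in 1% carboxymethyl cellulose/0.5% Tween 80 once daily. Scopolamine 1 mg/kg i.p. 90 min before test trial (controls excluded). Morris water maze (hidden platform escape latency), elevated plus maze (started at open-arm end, time to closed arm), then CA1 phospho-tau Ser396/Ser404 immunohistochemistry.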

Data set [6] deals with Rattus norvegicus. The experiment in a line: Reversal of scopolamine-induced spatial memory impairment in Wistar rat assessed as reduction in escape latency in hidden platform at 25 mg/kg, po administered once daily for 1 week followed by scopolamine challenge 90 mins prior to test by Morris water maze test. The data set is classed as functional, organism-based. The procedure, abridged: as §1

Data set [7] deals with T1, Protein deacetylase HDAC6 (Homo sapiens). Description: Inhibition of HDAC6 in human SH-SY5Y cells assessed as increase in acetylation of alpha-tubulin at 0.1 to 1 uM after 24 hrs by Western blot analysis. It counts as cell-based. In outline: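 SH-SY5Y cells in MEM with 10% FBS at 37 °C, 5% CO2, treated 24 h at 0.1–1 µM. Lysates in HEPES/Triton buffer; 20 µg protein run on SDS-PAGE and immunoblotted for acetyl-α-tubulin, α-tubulin, acetyl-histone H3 and histone H3 with ECL detection.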

Data set [8] is described as follows: Drug uptake in Sprague-Dawley rat brain at 50 mg/kg, po after 1 hr by HPLC-MS/MS analysis. It counts as ADME, organism-based. The following applies: read-out: Drug uptake.
Data set [9] is described as follows: Toxicity in Balb/c mouse assessed as survival rate at 500 mg/kg, ip qd administered for 6 days followed by 1 week recovery (reference value: 100%). To be noted: in vivo. It counts as organism-based.

Consider `COc1ccc(C(=O)c2ccc3c(ccn3Cc3ccc(C(=O)NO)cc3)c2)cc1`, for which the inhibition result (in data set [1]; in the data set with Mus musculus; in [2]; in data set [3]; in data set [4]; in data set [7]) was “Active” in each case. Moreover, the outcome in the data set with Rattus norvegicus [5] and in the data set on Rattus norvegicus [6] was Active. Further, the concentration at 1 h in data set [8] turned out to be 10.4 ng/g. Besides, the survival in data set [9] is 100%.
